Test results taken from ChEMBL document CHEMBL4334464, “From Phenylthiazoles to Phenylpyrazoles: Broadening the Antibacterial Spectrum toward Carbapenem-Resistant Bacteria” (J Med Chem, 2019).
≈ marks a conversion by molar mass, not a printed value. Calls of active or inactive are those of the source. No cut-off for these calls is given here.

Tests used:
Assay type in all cases: functional
Klebsiella pneumoniae [1] = assay: Antibacterial activity against carbapenem-resistant Klebsiella pneumoniae ATCC BAA-2146 clinical isolates after 18 to 20 hrs in aerobic condition by CLSI-based broth microdilution assay
Escherichia coli [2] = assay: Antibacterial activity against carbapenem-resistant Escherichia coli BAA-2469 clinical isolates after 18 to 20 hrs in aerobic condition by CLSI-based broth microdilution assay
Klebsiella pneumoniae [3] = assay: Antibacterial activity against carbapenem-resistant Klebsiella pneumoniae ATCC BAA-1705 clinical isolates after 18 to 20 hrs in aerobic condition by CLSI-based broth microdilution assay
Acinetobacter baumannii [4] = assay: Antibacterial activity against carbapenem-resistant Acinetobacter baumannii ATCC BAA 1605 clinical isolates after 18 to 20 hrs in aerobic condition by CLSI-based broth microdilution assay
Escherichia coli [5] = assay: Antibacterial activity against carbapenem-resistant Escherichia coli BAA-2452 clinical isolates after 18 to 20 hrs in aerobic condition by CLSI-based broth microdilution assay
Pseudomonas aeruginosa [6] = assay: Antibacterial activity against carbapenem-resistant Pseudomonas aeruginosa ATCC 1744 clinical isolates after 18 to 20 hrs in aerobic condition by CLSI-based broth microdilution assay
Escherichia coli [7] = assay: Antimicrobial activity against Escherichia coli JW55031 harboring deltatolC mutant after 18 to 20 hrs in aerobic condition by CLSI protocol based broth microdilution assay
Staphylococcus aureus [8] = assay: Antibacterial activity against methicillin-resistant Staphylococcus aureus NRS384-USA300 clinical isolates after 18 to 20 hrs in aerobic condition by CLSI protocol based broth microdilution assay
Staphylococcus aureus [9] = assay: Antibiofilm activity against methicillin-resistant Staphylococcus aureus NRS384-USA300 clinical isolates assessed as inhibition of biofilm formation at 0.5 times MIC incubated for 24 hrs by crystal violet staining based spectrophotometric method relative to control
Salmonella enteritidis [10] = assay: Antibacterial activity against Salmonella enteritidis ATCC 14028 infected in mouse J774 cells assessed as reduction in intracellular bacterial cells at 2 times MIC incubated for 24 hrs followed by re-plating on TSA plate and measured after 18 to 22 hrs relative to control; settings: Salmonella enterica subsp. enterica serovar Enteritidis
How it was run: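 J774 murine macrophages infected with Salmonella enteritidis ATCC 14028, then treated at 2×MIC for 24 h, in triplicate. Read-out is the percent reduction in intracellular colony forming units versus the untreated control.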

Staphylococcus aureus [11] = assay: Antibacterial activity against linezolid-resistant/Methicillin-resistant Staphylococcus aureus NRS119 clinical isolates after 18 to 20 hrs in aerobic condition by CLSI protocol based broth microdilution assay
Listeria monocytogenes = assay: Antibacterial activity against Listeria monocytogenes ATCC 19111 after 18 to 20 hrs in aerobic condition by CLSI-based broth microdilution assay
Staphylococcus aureus [12] = assay: Antibacterial activity against Methicillin-resistant Staphylococcus aureus NRS123-USA400 clinical isolates after 18 to 20 hrs in aerobic condition by CLSI protocol based broth microdilution assay
Staphylococcus aureus [13] = assay: Antibacterial activity against Methicillin-sensitive Staphylococcus aureus NRS107 clinical isolates after 18 to 20 hrs in aerobic condition by CLSI protocol based broth microdilution assay
Staphylococcus aureus [14] = assay: Antibacterial activity against vancomycin-resistant Staphylococcus aureus isolate 12 after 18 to 20 hrs in aerobic condition by CLSI-based broth microdilution assay
[15] = system: Staphylococcus epidermidis; assay: Antibacterial activity against Staphylococcus epidermidis NRS101 after 18 to 20 hrs in aerobic condition by CLSI-based broth microdilution assay
Enterococcus faecium = assay: Antibacterial activity against vancomycin-resistant Enterococcus faecium ATCC 700221 clinical isolates after 18 to 20 hrs in aerobic condition by CLSI-based broth microdilution assay
Staphylococcus aureus [16] = assay: Antibacterial activity against Methicillin-sensitive Staphylococcus aureus ATCC 6538 clinical isolates after 18 to 20 hrs in aerobic condition by CLSI protocol based broth microdilution assay
Staphylococcus aureus [17] = assay: Antibacterial activity against vancomycin-resistant Staphylococcus aureus isolate 10 after 18 to 20 hrs in aerobic condition by CLSI-based broth microdilution assay
Salmonella enteritidis [18] = assay: Antibacterial activity against Salmonella enteritidis ATCC 14028 clinical isolates after 18 to 20 hrs in aerobic condition by CLSI-based broth microdilution assay; settings: Salmonella enterica subsp. enterica serovar Enteritidis
Klebsiella pneumoniae [19] = assay: Antibacterial activity against Klebsiella pneumoniae BAA-1144 clinical isolates after 18 to 20 hrs in aerobic condition by CLSI-based broth microdilution assay
Escherichia coli [20] = assay: Antibacterial activity against Escherichia coli ATCC 35150 clinical isolates after 18 to 20 hrs in aerobic condition by CLSI-based broth microdilution assay
Escherichia coli [21] = assay: Antibacterial activity against Escherichia coli ATCC 25922 clinical isolates after 18 to 20 hrs in aerobic condition by CLSI-based broth microdilution assay
Acinetobacter baumannii [22] = assay: Antibacterial activity against Acinetobacter baumannii ATCC BAA 1141 clinical isolates after 18 to 20 hrs in aerobic condition by CLSI-based broth microdilution assay
Acinetobacter baumannii [23] = assay: Antibacterial activity against Acinetobacter baumannii NR 17785 clinical isolates after 18 to 20 hrs in aerobic condition by CLSI-based broth microdilution assay
Pseudomonas aeruginosa [24] = assay: Antibacterial activity against Pseudomonas aeruginosa ATCC 15442 clinical isolates after 18 to 20 hrs in aerobic condition by CLSI-based broth microdilution assay
Salmonella enteritidis [25] = assay: Antibacterial activity against Salmonella enteritidis ATCC 13076 clinical isolates after 18 to 20 hrs in aerobic condition by CLSI-based broth microdilution assay; settings: Salmonella enterica subsp. enterica serovar Enteritidis
Salmonella enterica = assay: Antibacterial activity against Salmonella enterica NR-170 clinical isolates after 18 to 20 hrs in aerobic condition by CLSI-based broth microdilution assay
Salmonella typhimurium = assay: Antibacterial activity against Salmonella typhimurium ATCC 700720 after 18 to 20 hrs in aerobic condition by CLSI-based broth microdilution assay; settings: Salmonella enterica subsp. enterica serovar Typhimurium
Klebsiella pneumoniae [26] = assay: Antibacterial activity against Klebsiella pneumoniae BAA-1706 clinical isolates after 18 to 20 hrs in aerobic condition by CLSI-based broth microdilution assay
Acinetobacter baumannii [27] = assay: Antibacterial activity against Acinetobacter baumannii NR 17786 clinical isolates after 18 to 20 hrs in aerobic condition by CLSI-based broth microdilution assay
Shigella flexneri = assay: Antibacterial activity against Shigella flexneri ATCC 9199 clinical isolates after 18 to 20 hrs in aerobic condition by CLSI-based broth microdilution assay
[28] = system: Enterobacter cloacae subsp. cloacae; assay: Antibacterial activity against Enterobacter cloacae subsp. cloacae ATCC BAA-1143 clinical isolates after 18 to 20 hrs in aerobic condition by CLSI-based broth microdilution assay
Acinetobacter baumannii [29] = assay: Antibacterial activity against Acinetobacter baumannii ATCC 19606 clinical isolates after 18 to 20 hrs in aerobic condition by CLSI-based broth microdilution assay; settings: ATCC 19606 = CIP 70.34 = JCM 6841

Compound: C[C@@H](O)[C@H]1C(=O)N2C(C(=O)O)=C(SCCNC=N)C[C@H]12 [IMIPENEM ANHYDROUS]
- MIC (Klebsiella pneumoniae [1]): 32 µg/mL (≈ 107 µM)
- MIC (Escherichia coli [2]): 32 µg/mL (≈ 107 µM)
- MIC (Klebsiella pneumoniae [3]): 32 µg/mL (≈ 107 µM)
- MIC (Acinetobacter baumannii [4]): 32 µg/mL (≈ 107 µM)
- MIC (Escherichia coli [5]): 32 µg/mL (≈ 107 µM)
- MIC (Pseudomonas aeruginosa [6]): 16 µg/mL (≈ 53.4 µM)

Compound: CCCCC#Cc1ccc(-n2ncc(/C(C)=N/NC3=NCCN3)c2C)cc1
- MIC (Escherichia coli [7]): 4 µg/mL (≈ 11 µM)
- MIC (Staphylococcus aureus [8]): 2 µg/mL (≈ 5.52 µM)

Compound: C/C(=N\NC1=NCCN1)c1cnn(-c2ccc(C#CC(C)(C)C)cc2)c1C
- MIC (Escherichia coli [7]): 16 µg/mL (≈ 44.1 µM)
- MIC (Staphylococcus aureus [8]): 16 µg/mL (≈ 44.1 µM)
- inhibition (INH) (Staphylococcus aureus [9]): 62%

Compound: C/C(=N\NC1=NCCN1)c1cnn(-c2ccc(C#CC3CCCCC3)cc2)c1C
- MIC (Escherichia coli [7]): 4 µg/mL (≈ 10.3 µM)
- MIC (Staphylococcus aureus [8]): 4 µg/mL (≈ 10.3 µM)

Compound: NC[C@H]1O[C@H](O[C@H]2[C@H](O)[C@@H](O[C@H]3O[C@H](CO)[C@@H](O)[C@H](N)[C@H]3O)[C@H](N)C[C@@H]2N)[C@H](O)[C@@H](O)[C@@H]1O
- Activity (Salmonella enteritidis [10]): inactive

Compound: C/C(=N\NC1=NCCN1)c1cnn(-c2ccc(C#Cc3ccccc3)cc2)c1C
- MIC (Escherichia coli [7]): 4 µg/mL (≈ 10.5 µM)
- MIC (Staphylococcus aureus [8]): 4 µg/mL (≈ 10.5 µM)

Compound: C/C(=N\NC1=NCCN1)c1cnn(-c2ccc(C#CC(C)(C)O)cc2)c1C
- MIC (Escherichia coli [7]): 16 µg/mL (≈ 43.9 µM)
- MIC (Staphylococcus aureus [8]): 32 µg/mL (≈ 87.8 µM)

Compound: CC(=O)NC[C@H]1CN(c2ccc(N3CCOCC3)c(F)c2)C(=O)O1 [LINEZOLID]
- MIC (Staphylococcus aureus [11]): 32 µg/mL (≈ 94.9 µM)
- MIC (Listeria monocytogenes): 1 µg/mL (≈ 2.96 µM)
- MIC (Staphylococcus aureus [12]): 1 µg/mL (≈ 2.96 µM)
- MIC (Staphylococcus aureus [13]): 1 µg/mL (≈ 2.96 µM)
- MIC (Staphylococcus aureus [14]): 1 µg/mL (≈ 2.96 µM)
- MIC [15]: ≤ 0.5 µg/mL
- MIC (Enterococcus faecium): 1 µg/mL (≈ 2.96 µM)
- MIC (Staphylococcus aureus [16]): 1 µg/mL (≈ 2.96 µM)
- MIC (Staphylococcus aureus [8]): 1 µg/mL (≈ 2.96 µM)
- MIC (Staphylococcus aureus [17]): 1 µg/mL (≈ 2.96 µM)

Compound: C[C@@H](O)[C@H]1C(=O)N2C(C(=O)O)=C(S[C@@H]3CN[C@H](C(=O)N(C)C)C3)[C@H](C)[C@H]12 [MEROPENEM]
- MIC (Klebsiella pneumoniae [1]): 64 µg/mL (≈ 167 µM)
- MIC (Escherichia coli [2]): 32 µg/mL (≈ 83.4 µM)
- MIC (Klebsiella pneumoniae [3]): 32 µg/mL (≈ 83.4 µM)
- MIC (Acinetobacter baumannii [4]): 32 µg/mL (≈ 83.4 µM)
- MIC (Escherichia coli [5]): 32 µg/mL (≈ 83.4 µM)
- MIC (Pseudomonas aeruginosa [6]): 16 µg/mL (≈ 41.7 µM)

Compound: CN(C)c1cc(NC(=O)CNC(C)(C)C)c(O)c2c1C[C@H]1C[C@H]3[C@H](N(C)C)C(O)=C(C(N)=O)C(=O)[C@@]3(O)C(O)=C1C2=O [TIGECYCLINE]
- MIC (Klebsiella pneumoniae [1]): 4 µg/mL (≈ 6.83 µM)
- MIC (Escherichia coli [2]): 0.5 µg/mL (≈ 0.854 µM)
- MIC (Klebsiella pneumoniae [3]): 1 µg/mL (≈ 1.71 µM)
- MIC (Acinetobacter baumannii [4]): 1 µg/mL (≈ 1.71 µM)
- MIC (Escherichia coli [5]): 0.25 µg/mL (≈ 0.427 µM)
- MIC (Pseudomonas aeruginosa [6]): 8 µg/mL (≈ 13.7 µM)

Compound: C/C(=N\NC(=N)N)c1cnn(-c2ccc(C#CC(C)(C)O)cc2)c1C
- MIC (Escherichia coli [7]): 128 µg/mL (≈ 378 µM)
- MIC (Staphylococcus aureus [8]): 128 µg/mL (≈ 378 µM)

Compound: CCN(CC)CC#Cc1ccc(-n2ncc(/C(C)=N/NC(=N)N)c2C)cc1
- MIC (Escherichia coli [7]): 128 µg/mL (≈ 350 µM)
- MIC (Staphylococcus aureus [8]): 128 µg/mL (≈ 350 µM)

Compound: GENTAMICIN
- MIC (Salmonella enteritidis [18]): 1 µg/mL
- MIC (Klebsiella pneumoniae [19]): 16 µg/mL
- MIC (Escherichia coli [20]): 1 µg/mL
- MIC (Escherichia coli [21]): 1 µg/mL
- MIC (Acinetobacter baumannii [22]): 4 µg/mL
- MIC (Acinetobacter baumannii [23]): > 64 µg/mL
- MIC (Pseudomonas aeruginosa [24]): 2 µg/mL
- MIC (Salmonella enteritidis [25]): 1 µg/mL
- MIC (Salmonella enterica): 1 µg/mL
- MIC (Salmonella typhimurium): 1 µg/mL
- MIC (Klebsiella pneumoniae [26]): 8 µg/mL
- MIC (Acinetobacter baumannii [27]): 64 µg/mL
- MIC (Shigella flexneri): 1 µg/mL
- MIC [28]: 1 µg/mL
- MIC (Acinetobacter baumannii [29]): 16 µg/mL

Compound: COLISTIN
- MIC (Klebsiella pneumoniae [1]): 0.25 µg/mL
- MIC (Escherichia coli [2]): 0.06 µg/mL
- MIC (Klebsiella pneumoniae [3]): 0.125 µg/mL
- MIC (Acinetobacter baumannii [4]): 0.25 µg/mL
- MIC (Escherichia coli [5]): 0.06 µg/mL
- MIC (Pseudomonas aeruginosa [6]): 1 µg/mL
